# Key:
# [1] = system: GRK site pS-(355,356) of the β2AR in WT-β2AR cells; experiment: Intact-cell GRK site phosphorylation of the β2AR; type: cell-based; details: 100 μM, 20 min pretreatment, 20 nM ISO
# [2] = system: PKA site pS-262 of the β2AR in WT-β2AR cells; experiment: Intact-cell PKA site phosphorylation of the β2AR; type: cell-based; details: 100 μM, 20 min pretreatment, 20 nM ISO
# Outline: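 HEK293 cells stably expressing FLAG-β2AR (2–4 pmol/mg) on poly-L-lysine; 20 min with 100 μM TAT-tagged peptide, TAT or DMSO, then 20 nM ISO in 0.1 mM ascorbate/1 mM thiourea pH 7, or carrier, 5 min at 37 °C. Lysates on 12 % SDS-PAGE, immunoblot anti-pS262, reprobed anti-C-tail for normalisation. ≥4 experiments in duplicate, % of control.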
# adenylyl cyclase (AC) = experiment: Adenylyl cyclase activity in membranes from WT-β2AR cells; type: biochemical; details: 100 μM peptide, 10 min, 30 °C
structure (smiles),measurement,setting,value
CC(=O)NCC(=O)N[C@@H](CCCNC(=N)N)C(=O)N[C@@H](CCCCN)C(=O)N[C@@H](CCCCN)C(=O)N[C@@H](CCCNC(=N)N)C(=O)N[C@@H](CCCNC(=N)N)C(=O)N[C@@H](CCC(N)=O)C(=O)N[C@@H](CCCNC(=N)N)C(=O)N[C@@H](CCCNC(=N)N)C(=O)N[C@@H](CCCNC(=N)N)C(=O)N1CCC[C@H]1C(=O)N1CCC[C@H]1C(=O)N[C@@H](CCC(N)=O)C(N)=O [TAT],Effect on GRK phosphorylation of β2AR in intact cells,[1],did not inhibit
same,Effect on PKA site (S262) phosphorylation of the β2AR in intact cells,[2],did not inhibit
same,Effect on ISO-stimulated AC activity,adenylyl cyclase (AC); 1 μM ISO,without effect
same,Effect on FSK-stimulated AC activity,adenylyl cyclase (AC); 20 μM FSK,without effect

# From article PMC4269301 (International journal of peptide research and therapeutics, 2014)
